Measured values published in ChEMBL document CHEMBL1240350, “In vitro activity of CEM-101 against Streptococcus pneumoniae and Streptococcus pyogenes with defined macrolide resistance mechanisms” (Antimicrob Agents Chemother, 2010).
Converted amounts (≈) assume the structure as drawn.

Columns and labels:
Streptococcus pneumoniae [1] = assay: Antibacterial activity against penicillin-intermediate Streptococcus pneumoniae after overnight incubation by agar dilution method; format: functional
In short: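 Agar dilution on Mueller-Hinton agar supplemented with 5% sheep blood, inoculum 10^4 CFU/spot, read after overnight incubation at 35°C in ambient air. Clinical isolates with defined genotypes; S. pneumoniae ATCC 49619 quality control strain included in each run. MIC50/MIC90 are MICs inhibiting 50% and 90% of isolates.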

Streptococcus pneumoniae [2] = assay: Antibacterial activity against Streptococcus pneumoniae harboring erm(A) gene after overnight incubation by agar dilution method; format: functional
In short: (§1)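 Clinical isolates collected 1998–2008, with macrolide-resistance genes confirmed by PCR. MICs by agar dilution on Mueller-Hinton agar with 5% sheep blood. Inoculum 10^4 CFU/spot, incubated overnight at 35°C in ambient air. S. pneumoniae ATCC 49619 was the quality-control strain in every run.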

Streptococcus pneumoniae [3] = assay: Antibacterial activity against Streptococcus pneumoniae harboring mutation in 23S rRNA after overnight incubation by agar dilution method; format: functional; in short: as §1
Streptococcus pneumoniae [4] = assay: Antibacterial activity against macrolide-resistant Streptococcus pneumoniae harboring erm(B) gene after overnight incubation by agar dilution method; format: functional
In short: (§2)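 Agar dilution MICs on Mueller-Hinton agar with 5% sheep blood. Inoculum 10^4 CFU/spot, incubated overnight at 35°C in ambient air. Clinical S. pneumoniae or group A streptococcal isolates; resistance genotypes (erm(B), erm(A), mef(A)/mef(E)) were assigned by PCR. S. pneumoniae ATCC 49619 served as QC strain in each run. Range, MIC50 and MIC90 reported per phenotype group.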

Streptococcus pyogenes [5] = assay: Antibacterial activity against Streptococcus pyogenes harboring mef(A) gene after overnight incubation by agar dilution method; format: functional; in short: as §1
Streptococcus pyogenes [6] = assay: Antibacterial activity against Streptococcus pyogenes harboring erm(A) gene after overnight incubation by agar dilution method; format: functional; in short: as §1
Streptococcus pyogenes [7] = assay: Antibacterial activity against macrolide-resistant Streptococcus pyogenes harboring erm(B) gene after overnight incubation by agar dilution method; format: functional; in short: as §2
Streptococcus pyogenes [8] = assay: Antibacterial activity against macrolide-resistant Streptococcus pyogenes harboring mef(A) gene after overnight incubation by agar dilution method; format: functional; in short: as §2
Streptococcus pneumoniae [9] = assay: Antibacterial activity against macrolide-susceptible Streptococcus pneumoniae 1077 after overnight incubation by agar dilution method; format: functional
Streptococcus pneumoniae [10] = assay: Antibacterial activity against macrolide-susceptible Streptococcus pneumoniae 1077 after 43 passages and 10 compound-free subculturing by retest method; format: functional
Streptococcus pneumoniae [11] = assay: Antibacterial activity against macrolide-susceptible Streptococcus pneumoniae 1077 after 29 passages and 10 compound-free subculturing by retest method; format: functional
Streptococcus pneumoniae [12] = assay: Antibacterial activity against macrolide-susceptible Streptococcus pneumoniae 1077 after 49 passages and 10 compound-free subculturing by retest method; format: functional
Streptococcus pneumoniae [13] = assay: Antibacterial activity against macrolide-resistant Streptococcus pneumoniae 3665 harboring mef(A) gene after 14 passages and 10 compound-free subculturing by retest method; format: functional; settings: Streptococcus pneumoniae, 3665; read-out: MIC
Streptococcus pneumoniae [14] = assay: Antibacterial activity against macrolide-resistant Streptococcus pneumoniae 1076 harboring erm(B) and mef(A) gene after 14 passages and 10 compound-free subculturing by retest method; format: functional
In short: (§3)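 Multistep selection by daily serial passage in subinhibitory drug concentrations. Medium was cation-adjusted Mueller-Hinton broth plus 5% lysed horse blood. Each day the next inoculum came from the tube 1–2 dilutions below the MIC whose turbidity matched the growth control, for up to 50 days. Clone MICs by CLSI macrodilution; identity to the parent confirmed by SmaI PFGE.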

Streptococcus pneumoniae [15] = assay: Antibacterial activity against macrolide-resistant Streptococcus pneumoniae 1635 harboring erm(A) gene after 32 passages and 10 compound-free subculturing by retest method; format: functional; in short: as §3
Streptococcus pneumoniae [16] = assay: Antibacterial activity against macrolide-resistant Streptococcus pneumoniae 2686 harboring mutation in L4 ribosomal protein after 14 passages and 10 compound-free subculturing by retest method; format: functional
Streptococcus pneumoniae [17] = assay: Antibacterial activity against macrolide-resistant Streptococcus pneumoniae 2686 harboring mutation in L4 ribosomal protein after 25 passages and 10 compound-free subculturing by retest method; format: functional
Streptococcus pneumoniae [18] = assay: Antibacterial activity against macrolide-susceptible Streptococcus pneumoniae 7127 harboring S20N mutation in L4 ribosomal protein and A105V mutation in L22 ribosomal protein after 16 passages and 10 compound-free subculturing by retest method; format: functional
Streptococcus pneumoniae [19] = assay: Antibacterial activity against macrolide-susceptible Streptococcus pneumoniae 7127 harboring S20N mutation in L4 ribosomal protein and A105V mutation in L22 ribosomal protein after 15 passages and 10 compound-free subculturing by retest method; format: functional
Streptococcus pneumoniae [20] = assay: Antibacterial activity against macrolide-susceptible Streptococcus pneumoniae 7127 harboring S20N mutation in L4 ribosomal protein and A105V mutation in L22 ribosomal protein after 43 passages and 10 compound-free subculturing by retest method; format: functional
Streptococcus pneumoniae [21] = assay: Antibacterial activity against macrolide-resistant Streptococcus pneumoniae 3009 harboring mutation in 23S rRNA after 20 passages and 10 compound-free subculturing by retest method; format: functional
Streptococcus pneumoniae [22] = assay: Antibacterial activity against macrolide-resistant Streptococcus pneumoniae 3009 harboring mutation in 23S rRNA after 25 passages and 10 compound-free subculturing by retest method; format: functional
Streptococcus pneumoniae [23] = assay: Antibacterial activity against macrolide-resistant Streptococcus pneumoniae 3665 harboring mef(A) gene after overnight incubation by agar dilution method; format: functional
Streptococcus pneumoniae [24] = assay: Antibacterial activity against macrolide-resistant Streptococcus pneumoniae 1635 harboring erm(A) gene after overnight incubation by agar dilution method; format: functional
Streptococcus pneumoniae [25] = assay: Antibacterial activity against macrolide-resistant Streptococcus pneumoniae 3009 harboring mutation in 23S rRNA after overnight incubation by agar dilution method; format: functional
Streptococcus pyogenes [26] = assay: Antibacterial activity against macrolide-susceptible Streptococcus pyogenes 2132 after 28 passages and 10 compound-free subculturing by retest method
Streptococcus pyogenes [27] = assay: Antibacterial activity against macrolide-resistant Streptococcus pyogenes 2094 harboring erm(A) gene after overnight incubation by agar dilution method
Streptococcus pyogenes [28] = assay: Antibacterial activity against macrolide-resistant Streptococcus pyogenes 2094 harboring erm(A) gene after 6 passages and 10 compound-free subculturing by retest method
Streptococcus pyogenes [29] = assay: Antibacterial activity against macrolide-resistant Streptococcus pyogenes 2368 harboring erm(B) gene after 18 passages and 10 compound-free subculturing by retest method
Streptococcus pyogenes [30] = assay: Antibacterial activity against macrolide-resistant Streptococcus pyogenes 2094 harboring erm(A) gene after 34 passages and 10 compound-free subculturing by retest method
Streptococcus pyogenes [31] = assay: Antibacterial activity against macrolide-resistant Streptococcus pyogenes 2011 harboring mef(A) gene after 35 passages and 10 compound-free subculturing by retest method
Streptococcus pyogenes [32] = assay: Antibacterial activity against macrolide-resistant Streptococcus pyogenes 237 harboring mutation in L4 ribosomal protein after 20 passages and 10 compound-free subculturing by retest method
Streptococcus pyogenes [33] = assay: Antibacterial activity against macrolide-resistant Streptococcus pyogenes 237 harboring mutation in L4 ribosomal protein after 43 passages and 10 compound-free subculturing by retest method

CCC[C@@H]1C[C@@H](C(=O)N[C@@H]([C@H]2O[C@H](SC)[C@H](O)[C@@H](O)[C@H]2O)[C@H](C)Cl)N(C)C1 [CLINDAMYCIN]
MIC50 (Streptococcus pneumoniae [1]): 0.125 µg/mL (≈ 0.294 µM) | MIC90 (Streptococcus pneumoniae [1]): > 64 µg/mL | MIC (Streptococcus pneumoniae [2]): 0.125 µg/mL (≈ 0.294 µM) | MIC (Streptococcus pneumoniae [3]): 0.03 µg/mL (≈ 0.0706 µM) | MIC50 (Streptococcus pneumoniae [4]): > 64 µg/mL | MIC50 (Streptococcus pyogenes [5]): 0.06 µg/mL (≈ 0.141 µM) | MIC90 (Streptococcus pyogenes [5]): 0.125 µg/mL (≈ 0.294 µM) | MIC50 (Streptococcus pyogenes [6]): 0.125 µg/mL (≈ 0.294 µM) | MIC90 (Streptococcus pyogenes [6]): 0.25 µg/mL (≈ 0.588 µM) | MIC50 (Streptococcus pyogenes [7]): > 64 µg/mL | MIC90 (Streptococcus pyogenes [7]): > 64 µg/mL | MIC50 (Streptococcus pyogenes [8]): 0.06 µg/mL (≈ 0.141 µM) | MIC90 (Streptococcus pyogenes [8]): 0.125 µg/mL (≈ 0.294 µM) | MIC (Streptococcus pneumoniae [9]): 0.016 µg/mL (≈ 0.0376 µM) | MIC (Streptococcus pneumoniae [10]): 0.03 µg/mL (≈ 0.0706 µM) | MIC (Streptococcus pneumoniae [11]): 4 µg/mL (≈ 9.41 µM) | MIC (Streptococcus pneumoniae [12]): 8 µg/mL (≈ 18.8 µM) | MIC (Streptococcus pneumoniae [13]): 0.03 µg/mL (≈ 0.0706 µM) | MIC (Streptococcus pneumoniae [14]): > 64 µg/mL | MIC (Streptococcus pneumoniae [15]): 0.03 µg/mL (≈ 0.0706 µM) | MIC (Streptococcus pneumoniae [16]): 0.03 µg/mL (≈ 0.0706 µM) | MIC (Streptococcus pneumoniae [17]): 0.03 µg/mL (≈ 0.0706 µM) | MIC (Streptococcus pneumoniae [18]): 0.03 µg/mL (≈ 0.0706 µM) | MIC (Streptococcus pneumoniae [19]): 1 µg/mL (≈ 2.35 µM) | MIC (Streptococcus pneumoniae [20]): 0.25 µg/mL (≈ 0.588 µM) | MIC (Streptococcus pneumoniae [21]): 1 µg/mL (≈ 2.35 µM) | MIC (Streptococcus pneumoniae [22]): 1 µg/mL (≈ 2.35 µM) | MIC (Streptococcus pneumoniae [23]): 0.016 µg/mL (≈ 0.0376 µM) | MIC (Streptococcus pneumoniae [24]): 0.06 µg/mL (≈ 0.141 µM) | MIC (Streptococcus pneumoniae [25]): 1 µg/mL (≈ 2.35 µM) | MIC (Streptococcus pyogenes [26]): 0.03 µg/mL (≈ 0.0706 µM) | MIC (Streptococcus pyogenes [27]): 0.06 µg/mL (≈ 0.141 µM) | MIC (Streptococcus pyogenes [28]): 0.06 µg/mL (≈ 0.141 µM) | MIC (Streptococcus pyogenes [29]): > 64 µg/mL | MIC (Streptococcus pyogenes [30]): > 64 µg/mL | MIC (Streptococcus pyogenes [31]): 0.06 µg/mL (≈ 0.141 µM) | MIC (Streptococcus pyogenes [32]): 0.03 µg/mL (≈ 0.0706 µM) | MIC (Streptococcus pyogenes [33]): 1 µg/mL (≈ 2.35 µM)
